Measured values: the RNAGym collection of RNA variant scans (doi:10.1126/science.aae0568)
Fewer inactive variants are shown than the library holds.

B1: tRNA (parent)
chain: GUUCCGUUGGCGUAAUGGUAACGCGUCUCCCUCCUAAGGAGAAGACUGCGGGUUCGAGUCCCGUACGGAACG

Variants of: B1
Experiment: yeast fitness relative to wild type (ratio to wild type); higher = fitter; tRNA-Arg(CCU), competitive growth, 37 C, YPD
Method in brief: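 The tRNA-Arg(CCU) gene variants were made by chemical synthesis with a 3% per-site mutation rate at 69 sites and inserted at the native genomic locus of Saccharomyces cerevisiae. After pooling, the strains were competed in YPD at 37°C for 24 hours in six parallel replicates. Gene amplicons from the start population and each end population were read by 100-nucleotide paired-end sequencing, and Darwinian fitness relative to wild type was taken from genotype frequency changes. Genotypes needed ≥ 100 starting reads, and estimates < 0.5 were set to 0.5.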

Compared with G10C G25A U64C, G10C C11G is higher in yeast fitness: no more than 0.5 for the first, 0.682 for the second.

Going from G10C C27A C61U to G10C C34A A57U, the yeast fitness rises from no more than 0.5 to 0.577.

First: G10C U47C G67C
Second: G10C A15G C27G
The yeast fitness of the first is lower: 0.536 for the first, 0.695 for the second.

First: G10C U13C C24G C55U
Second: G10C C46U
The yeast fitness of the first is higher: 0.64 for the first, 0.611 for the second.

First: G10C C46A
Second: C11A A42G
The yeast fitness of the first is lower: 0.626 for the first, 0.631 for the second.

Compared with C11A A36G G56C, G10C U32C is higher in yeast fitness: no more than 0.5 for the first, 0.73 for the second.

Going from G10C U32A to G10C A14U G51A C62U, the yeast fitness falls from 0.53 to no more than 0.5.

G10C C55G A70C and G10C C29G cannot be ordered by yeast fitness: no more than 0.5 for the first, no more than 0.5 for the second.

G10C C62U U64A and G10C G38C C49A G50C G68C cannot be ordered by yeast fitness: no more than 0.5 for the first, no more than 0.5 for the second.

G10C A15G G18A U35A G44A and C11A A36G C49G C60U G68A cannot be ordered by yeast fitness: no more than 0.5 for the first, no more than 0.5 for the second.

G10C U26C A45G U53C A65C and G10C C24U G52A G56A cannot be ordered by yeast fitness: no more than 0.5 for the first, no more than 0.5 for the second.

Going from G10C U32C C66G to G10C C27A A42U C62G, the yeast fitness rises from no more than 0.5 to 0.556.

G10C U35G A43C U47C C55U C62U A69C and G10C C24U G68C cannot be ordered by yeast fitness: no more than 0.5 for the first, no more than 0.5 for the second.

Compared with C11A A21G C34U A37G C62A, G10C C22U A70G is higher in yeast fitness: no more than 0.5 for the first, 0.513 for the second.

G10C G25C U26C U47C and G10C C31G C33U C60U cannot be ordered by yeast fitness: no more than 0.5 for the first, no more than 0.5 for the second.

G10C A14U U19A C22U A36G and G10C U16G C31A U32G A45G cannot be ordered by yeast fitness: no more than 0.5 for the first, no more than 0.5 for the second.

Compared with G10C C22G C29G C46U A65C, G10C U13A is higher in yeast fitness: no more than 0.5 for the first, 0.549 for the second.

Compared with G10C C24U C29G A45U C46G U47A G50A U64G, C11A A21C C31A C46G is lower in yeast fitness: 0.536 for the first, no more than 0.5 for the second.

Compared with C11A A14C, G10C C27A C34A A40G C60U A65U is lower in yeast fitness: 0.683 for the first, no more than 0.5 for the second.

C11A A14G U19G A43C U53A and G10C U35G cannot be ordered by yeast fitness: no more than 0.5 for the first, no more than 0.5 for the second.

G10C C30G A65C G68C and G10C C24G G50A cannot be ordered by yeast fitness: no more than 0.5 for the first, no more than 0.5 for the second.

Going from C11A A21U G58C A70C to G10C G12A A15G G63A, the yeast fitness rises from no more than 0.5 to 0.643.

Compared with G10C G23A, G10C U28G G39A C49A is lower in yeast fitness: 0.57 for the first, no more than 0.5 for the second.

G10U G17A G25C C29A G52A and G10C C22A C24G A36G G48A G50C cannot be ordered by yeast fitness: no more than 0.5 for the first, no more than 0.5 for the second.

C11A A21C G25C C34A A36U G44A and C11A A43G G50C G56C cannot be ordered by yeast fitness: no more than 0.5 for the first, no more than 0.5 for the second.

Compared with G10C C22U C61U, C11A A42C G58A is higher in yeast fitness: 0.518 for the first, 0.742 for the second.

G10C A20G C24U G38C U53G and G10C C27U G38A C46G G63A cannot be ordered by yeast fitness: no more than 0.5 for the first, no more than 0.5 for the second.

Going from G10C U26C to G10C C34A A40G G68C, the yeast fitness falls from 0.673 to no more than 0.5.

G10C C55U G56C and G10C C55U G56A cannot be ordered by yeast fitness: no more than 0.5 for the first, no more than 0.5 for the second.

G10C C29U G56A C61U and G10C U26A C34G cannot be ordered by yeast fitness: no more than 0.5 for the first, no more than 0.5 for the second.

Going from G10C G18C C22U U26G C30U A40G to C11A A14G A20U C22G C24U G48C G52A, the yeast fitness rises from no more than 0.5 to 0.57.

First: C11A A36G A69C
Second: G10C U26A C33U U53C A70C
The yeast fitness of the first is lower: 0.562 for the first, 0.724 for the second.

First: G10C C22A C24G U53A
Second: G10C C66G
The yeast fitness of the first is higher: 0.547 for the first, 0.515 for the second.

G10C C34U C60A G67A and G10C C61A A69G cannot be ordered by yeast fitness: no more than 0.5 for the first, no more than 0.5 for the second.

First: C11A A43G A65C
Second: G10C A14U U19A C22U C62A
The yeast fitness of the first is higher: 0.501 for the first, no more than 0.5 for the second.

Compared with G10C C49G, G10C C49U is lower in yeast fitness: 0.619 for the first, 0.613 for the second.

G10C C49A and C11A A21U U54G A65C cannot be ordered by yeast fitness: no more than 0.5 for the first, no more than 0.5 for the second.

C11A A40G C66U and C11A A14G U19G A43C U53A C62A C66U cannot be ordered by yeast fitness: no more than 0.5 for the first, no more than 0.5 for the second.

Compared with G10C A15C C24U U54C C60A C62A, G10C C34G G56C is lower in yeast fitness: 0.585 for the first, 0.52 for the second.

G10C C24A C33G A40G A42G and G10C G39C G51A cannot be ordered by yeast fitness: no more than 0.5 for the first, no more than 0.5 for the second.

First: G10C G25C G38C A40G A42G U64A G68A
Second: C11A A20U U47C C60G
The yeast fitness of the first is higher: 0.515 for the first, no more than 0.5 for the second.

Going from G10C A20G to G10C U19A C31G C34A A42G, the yeast fitness falls from 0.775 to no more than 0.5.

G10C C27G C30G G48C A65C and C11A A20U G38A A45C cannot be ordered by yeast fitness: no more than 0.5 for the first, no more than 0.5 for the second.

Compared with G10C U28A, G10U A69C is higher in yeast fitness: 0.59 for the first, 0.827 for the second.

G10C G12C G39A and G10C C22U U26A C49U A65U cannot be ordered by yeast fitness: no more than 0.5 for the first, no more than 0.5 for the second.

Going from G10C A42G to G10C C22U U59G C60U, the yeast fitness falls from 0.57 to no more than 0.5.

Going from G10C G50A U59A G67C to G10C G51C, the yeast fitness rises from no more than 0.5 to 0.535.

C11A A36G A43C A69U and G10C U19A C29G C34U cannot be ordered by yeast fitness: no more than 0.5 for the first, no more than 0.5 for the second.

First: G10C A70U
Second: G10C A70G
The yeast fitness of the first is higher: 0.75 for the first, 0.644 for the second.

G10C A14U C66U and G10C U16G C31A U32G A57U cannot be ordered by yeast fitness: no more than 0.5 for the first, no more than 0.5 for the second.

Compared with G10C A43G, C11A A21G C22G A37G is lower in yeast fitness: 0.739 for the first, no more than 0.5 for the second.

Compared with C11A A42C G51A, G10C C33G A43G C46G C62G is lower in yeast fitness: 0.73 for the first, 0.562 for the second.

C11A A14G C31G C34G C61U and G10C G44A A70U cannot be ordered by yeast fitness: no more than 0.5 for the first, no more than 0.5 for the second.

Compared with G10C U64A, G10C G18A G58A C66G is lower in yeast fitness: 0.671 for the first, no more than 0.5 for the second.

G10C C34U G39U A40C and G10C C33A G48A cannot be ordered by yeast fitness: no more than 0.5 for the first, no more than 0.5 for the second.

Going from G10C C34U A65G to G10C C46U C66U, the yeast fitness rises from no more than 0.5 to 0.561.

G10C A15U C29G C46U G51C C61G and G10C A36U C60G cannot be ordered by yeast fitness: no more than 0.5 for the first, no more than 0.5 for the second.

Going from G10C A45U C49G to G10C G18A G25C A45G, the yeast fitness falls from 0.583 to no more than 0.5.

Going from G10U A40G G58A G68C to C11A A21G C55G C62A, the yeast fitness falls from 0.631 to no more than 0.5.

G10C C29G U32G and G10C A21G C55G A57G C60A cannot be ordered by yeast fitness: no more than 0.5 for the first, no more than 0.5 for the second.

G10C C30G C60A and G10C G17A U28G G39A C49A cannot be ordered by yeast fitness: no more than 0.5 for the first, no more than 0.5 for the second.

Compared with G10C C29G U53A, G10C A37G is higher in yeast fitness: no more than 0.5 for the first, 0.656 for the second.

First: G10C C22A G56C A65G
Second: G10C G38C
The yeast fitness of the first is lower: no more than 0.5 for the first, 0.538 for the second.

C11A A20C A21G U47C G56C U64C G68C and C11A A14C C34A A36G cannot be ordered by yeast fitness: no more than 0.5 for the first, no more than 0.5 for the second.

C11A A15G A40G C49U C60A C61A and G10C C22U G44C cannot be ordered by yeast fitness: no more than 0.5 for the first, no more than 0.5 for the second.

First: G10C C33A A36U U53A U54A
Second: C11A A42G C61A
The yeast fitness of the first is lower: no more than 0.5 for the first, 0.618 for the second.

C11A A15G C22U C29A A43U A45G and G10C C27G A42C C49A cannot be ordered by yeast fitness: no more than 0.5 for the first, no more than 0.5 for the second.

Going from G10C C29A C33A G52A to G10C C46A C55U, the yeast fitness rises from 0.57 to 0.603.

G10C A14U U32C C62U and G10C C49A C55A C62U C66U cannot be ordered by yeast fitness: no more than 0.5 for the first, no more than 0.5 for the second.

First: C11A A21G C62G
Second: C11A A21C A42C C61U
The yeast fitness of the first is higher: 0.655 for the first, no more than 0.5 for the second.

Going from G10C U26G C27G U32A A40U to C11A A14G A43C A57G U59C A70G, the yeast fitness rises from no more than 0.5 to 0.542.

C11A A14G G25C C29G and G10C A21C C30U G41C cannot be ordered by yeast fitness: no more than 0.5 for the first, no more than 0.5 for the second.

C11A A14G A43C A57G U59C G63A A70G and G10C C22A C24G U26C U53A cannot be ordered by yeast fitness: no more than 0.5 for the first, no more than 0.5 for the second.

Going from G10C C24U to G10C G67C, the yeast fitness falls from 0.716 to 0.67.

Compared with G10C G67A, G10U is higher in yeast fitness: 0.673 for the first, 0.887 for the second.

G10C A37G C49U G52A C55G C66A and C11A A21C U53A C62U cannot be ordered by yeast fitness: no more than 0.5 for the first, no more than 0.5 for the second.

First: G10C U47C
Second: G10C U47G
The yeast fitness of the first is higher: 0.695 for the first, no more than 0.5 for the second.

C11A A14C C34A A70U and G10C C60U G63C cannot be ordered by yeast fitness: no more than 0.5 for the first, no more than 0.5 for the second.

Compared with G10C C11A A37C C49G G68C A69G, G10C A14U is higher in yeast fitness: no more than 0.5 for the first, 0.546 for the second.

First: G10C A20G C24U G38C G56C
Second: G10C C24G U28C A37G U47A
The yeast fitness of the first is higher: 0.561 for the first, no more than 0.5 for the second.

Going from G10C C31G C49U to G10C A45U, the yeast fitness rises from no more than 0.5 to 0.778.

Going from G10U G17A C24A C66G to G10C G41C C62U C66G A70G, the yeast fitness falls from 0.595 to no more than 0.5.

Compared with G10C A65G, G10C A65C is higher in yeast fitness: 0.719 for the first, 0.76 for the second.

For G10C A65U, the yeast fitness was 0.767.
